Data on 28 compounds can be found in ChEMBL document CHEMBL4732238, “Synthesis, biological evaluation, and structure-activity relationships of new tubulin polymerization inhibitors based on 5-amino-1,2,4-triazole scaffold” (Bioorg Med Chem Lett, 2021).

The subject of test [1] is MCF7. In words: Antiproliferative activity against human MCF7 cells assessed as cell growth inhibition at 100 uM by MTT assay relative to control. The format is functional. The settings on record: read-out: GI. An outline of the steps: (§1)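 Five human lines (MCF-7, HeLa, A549, PC-3, Panc-1) exposed to a single 100 μM concentration. Viability read by MTT. Results expressed as […] versus untreated control cells.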
A general note: Tetrazolium assays rely on reduction of a dye to a coloured formazan, in cell work by metabolically active cells.

For test [2], the system named is HeLa. The test is described as follows: Antiproliferative activity against human HeLa cells assessed as cell growth inhibition at 100 uM by MTT assay relative to control. The settings on record: read-out: GI. The format is functional. A digest of the protocol: as §1
Another test has as its system A549. The test is described as follows: Antiproliferative activity against human A549 cells assessed as cell growth inhibition at 100 uM by MTT assay relative to control. The format is functional. The note with it: read-out: GI. A digest of the protocol:
as §1

Another test concerns PC-3. In words: Antiproliferative activity against human PC-3 cells assessed as cell growth inhibition at 100 uM by MTT assay relative to control. The format is functional. The settings on record: read-out: GI. A digest of the protocol:
as §1

Test [3] deals with PANC-1. In words: Antiproliferative activity against human PANC-1 cells assessed as cell growth inhibition at 100 uM by MTT assay relative to control. The format is functional. The settings on record: read-out: GI. An outline of the steps:
as §1

Test [4] relates to MCF7. In words: Antiproliferative activity against human MCF7 cells assessed as cell growth inhibition by MTT assay. The format is functional, cell-based. A digest of the protocol: (§2)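 MTT antiproliferation readout. […] Mean ± SD from three independent experiments.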
In test [5] the test system is HeLa. The test is described as follows: Antiproliferative activity against human HeLa cells assessed as cell growth inhibition by MTT assay. The format is functional, cell-based. An outline of the steps:
as §2

In test [6] the test system is PANC-1. The test is described as follows: Antiproliferative activity against human PANC-1 cells assessed as cell growth inhibition by MTT assay. The format is functional, cell-based. An outline of the steps:
as §2

For a further test, the system named is K562. The test is described as follows: Antiproliferative activity against human K562 cells assessed as cell growth inhibition by MTT assay. The format is functional, cell-based.
For another test, the target named is Tubulin (Homo sapiens) (UniProt P68371+Q9H4B7+P0DPH7+P68366+Q13509+Q71U36+P04350+Q3ZCM7+P07437+P68363+Q9BQE3+Q6PEY2+Q13885+Q9BVA1+Q9BUF5). The test is described as follows: Inhibition of tubulin (unknown origin) polymerization at 10 uM measured every 1 min over 20 mins by fluorescence assay relative to control. The format is protein-complex assay. A digest of the protocol:
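Tubulin in reaction buffer incubated at 37 °C with test agent at final 10 μM; control 1% DMSO. Polymerization followed at 340 nm, read every minute over 20 min. Run three times.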

Where only a bound is given, the exact number is not on record here.

As for `COc1cc(-c2nc(N)n(CC(=O)c3ccc(F)c(F)c3)n2)cc(OC)c1OC`, the inhibition of growth at 100 µM with MCF7 [1] amounted to 48%; with HeLa [2] it was 31%; with A549, 14%; with PC-3, 28%; in the test on PANC-1 [3], 52%.

For `CCCc1ccc(NC(=O)Cn2nc(-c3cc(OC)c(OC)c(OC)c3)nc2N)cc1`, the inhibition of growth at 100 µM in the test with MCF7 [1] is 70%; in the test on HeLa [2], 75%; with A549, 37%; with PC-3 it was 61%; with PANC-1 [3], 91%. Moreover, the 50% inhibitory concentration (IC50) with MCF7 [4] came to 44.7 µM; in the test with HeLa [5], 56.1 µM; with PANC-1 [6], 20 µM; in the test on K562, 41.1 µM. Also, the inhibition against Tubulin (Homo sapiens) came to 14%.

Take `COc1ccc(NC(=O)Cn2nc(-c3cc(OC)c(OC)c(OC)c3)nc2N)cc1OC`: the inhibition of growth at 100 µM in the test with MCF7 [1] is 12%; in the test with HeLa [2], 41%; in the test with A549, 22%; in the test on PC-3, 42%; in the test with PANC-1 [3], 14%.

Regarding `COc1ccc(/C=C\c2cc(OC)c(OC)c(OC)c2)cc1O` [COMBRETASTATIN A4], the figures for the IC50 with MCF7 [4], in the test on HeLa [5] and in the test with K562 were 0.17 µM, 0.0047 µM and 0.61 µM, respectively.

For `COc1cccc(NC(=O)Cn2nc(-c3cc(OC)c(OC)c(OC)c3)nc2N)c1`, the inhibition of growth at 100 µM was found to be 39% in the test on HeLa [2] and 6% in the test with PC-3.

On to `COc1cc(-c2nc(N)n(Cc3ccc(Cl)cc3)n2)cc(OC)c1OC`, for which the inhibition of growth at 100 µM was 49% with MCF7 [1]; 55% with HeLa [2]; 38% in the test on A549; 48% in the test with PC-3; 39% with PANC-1 [3].

Take `COc1cc(-c2nc(N)n(CC(=O)Nc3ccc(C)cc3)n2)cc(OC)c1OC`: the inhibition of growth at 100 µM amounted to 35% in the test with HeLa [2], 31% in the test on PC-3 and 5% with PANC-1 [3].

Turning to `COc1cc(-c2nc(N)n(CC(=O)Nc3ccc(Cl)cc3)n2)cc(OC)c1OC`, the inhibition of growth at 100 µM in the test on MCF7 [1] came out at 37%; in the test on HeLa [2] it was 30%; in the test on A549, 22%; in the test with PC-3 it was 14%; with PANC-1 [3] it was 12%.

As for `COc1cc(-c2nc(N)n(CC(=O)c3ccc(Cl)cc3)n2)cc(OC)c1OC`, the inhibition of growth at 100 µM is 38% with HeLa [2], 26% in the test on A549, 26% in the test with PC-3 and 6% with PANC-1 [3].

As to `COc1cc(-c2nc(N)n(CC(=O)c3ccc(F)cc3)n2)cc(OC)c1OC`, the inhibition of growth at 100 µM in the test with MCF7 [1] came to 27%; in the test on HeLa [2] it was 9%; with A549 it was 13%; in the test on PC-3, 18%.

As to `COc1cc(-c2nc(N)n(CC(=O)c3ccc(Br)cc3)n2)cc(OC)c1OC`, the inhibition of growth at 100 µM in the test with MCF7 [1] was found to be 27%; in the test on HeLa [2], 41%; in the test with A549, 12%; in the test with PC-3, 38%; in the test with PANC-1 [3], 6%.

With `COc1cc(-c2nc(N)n(CC(=O)Nc3ccc(C)cc3F)n2)cc(OC)c1OC`, the inhibition of growth at 100 µM with MCF7 [1] is 21%; in the test with HeLa [2] it was 32%; in the test with A549 it was 12%; in the test with PC-3, 25%; with PANC-1 [3], 22%.

For the compound `COc1cc(-c2nc(N)n(CC(=O)Nc3ccc(C(C)C)cc3)n2)cc(OC)c1OC`, the inhibition of growth at 100 µM in the test with MCF7 [1] turned out to be 8%; in the test with HeLa [2], 45%; with PC-3 it was 37%; in the test with PANC-1 [3], 22%.

For `COc1cccc(C(=O)Cn2nc(-c3cc(OC)c(OC)c(OC)c3)nc2N)c1`, the inhibition of growth at 100 µM is 30% in the test on MCF7 [1], 27% in the test on HeLa [2], 20% in the test with A549 and 37% with PC-3.

With `COc1cc(-c2nc(N)n(Cc3cccc(C#N)c3)n2)cc(OC)c1OC`, the inhibition of growth at 100 µM with MCF7 [1] stood at 43%; with HeLa [2], 28%; with A549 it was 30%; in the test with PANC-1 [3] it was 6%.

In the case of `COc1cc(-c2nc(N)n(Cc3cc(OC(F)(F)F)cc(OC(F)(F)F)c3)n2)cc(OC)c1OC`, the inhibition of growth at 100 µM in the test with MCF7 [1] is 55%; in the test on HeLa [2], 73%; in the test on A549 it was 6%; in the test with PC-3 it was 36%; in the test on PANC-1 [3], 71%. The IC50 is more than 100 µM in the test on MCF7 [4], 53.1 µM in the test with HeLa [5], 73 µM in the test with PANC-1 [6] and 31.5 µM in the test on K562.

As to `COc1cc(-c2nc(N)n(Cc3ccc([N+](=O)[O-])cc3)n2)cc(OC)c1OC`, the inhibition of growth at 100 µM with MCF7 [1] turned out to be 52%; with HeLa [2], 58%; in the test with A549 it was 13%; with PC-3, 21%; in the test with PANC-1 [3] it was 53%. Moreover, the half-inhibitory concentration (IC50) with MCF7 [4] is 82.1 µM; in the test on HeLa [5], 57.2 µM; in the test with PANC-1 [6] it was more than 100 µM; in the test on K562, more than 100 µM.

Consider `COc1cc(-c2nc(N)n(Cc3ccccc3F)n2)cc(OC)c1OC`, for which the inhibition of growth at 100 µM in the test with MCF7 [1] came to 33%; in the test on HeLa [2] it was 33%; in the test on A549 it was 24%; with PC-3, 35%; in the test with PANC-1 [3] it was 5%.

Regarding `COc1cc(-c2nc(N)n(CC(=O)c3ccccc3)n2)cc(OC)c1OC`, the inhibition of growth at 100 µM in the test with MCF7 [1] worked out at 30%; in the test with HeLa [2], 42%; with A549, 15%; with PANC-1 [3], 4%.

Take `COc1ccc(NC(=O)Cn2nc(-c3cc(OC)c(OC)c(OC)c3)nc2N)cc1`: the inhibition of growth at 100 µM worked out at 50% in the test with MCF7 [1], 30% in the test with HeLa [2], 9% with A549 and 33% in the test on PC-3.

`COc1cc(-c2nc(N)n(Cc3ccc(F)cc3)n2)cc(OC)c1OC`: the inhibition of growth at 100 µM was 34% in the test with MCF7 [1]; 28% in the test with HeLa [2]; 42% in the test with A549; 41% in the test with PC-3; 7% in the test on PANC-1 [3].

As for `COc1cc(-c2nc(N)n(CC(=O)Nc3ccc(N(C)C)cc3)n2)cc(OC)c1OC`, the values for the inhibition of growth at 100 µM in the test with MCF7 [1], with HeLa [2] and in the test with A549 were 14%, 29% and 7%, respectively.

On to `COc1cc(-c2nc(N)n(CC(=O)Nc3cccc(C)c3)n2)cc(OC)c1OC`, for which the inhibition of growth at 100 µM in the test with MCF7 [1] stood at 23%; in the test on HeLa [2], 18%; in the test on A549 it was 34%; in the test on PC-3, 50%; in the test with PANC-1 [3] it was 10%.

As for `COc1cc(-c2nc(N)n(CC(=O)c3ccc(C)cc3)n2)cc(OC)c1OC`, the inhibition of growth at 100 µM with MCF7 [1] was determined as 53%; in the test with HeLa [2], 70%; with PC-3 it was 35%; in the test on PANC-1 [3], 17%. In addition, the IC50 in the test on MCF7 [4] is 53 µM; with HeLa [5], 54 µM; in the test with PANC-1 [6] it was more than 100 µM; in the test on K562 it was 33 µM. This compound gave an inhibition on Tubulin (Homo sapiens) of 42%.

Take `COc1cc(-c2nc(N)n(CC(=O)Nc3c(C)cc(C)cc3C)n2)cc(OC)c1OC`: the inhibition of growth at 100 µM in the test with MCF7 [1] was determined as 34%; with HeLa [2], 49%; in the test with A549, 16%; with PC-3 it was 50%; with PANC-1 [3] it was 32%.

On to `CCc1ccc(NC(=O)Cn2nc(-c3cc(OC)c(OC)c(OC)c3)nc2N)cc1`, for which the inhibition of growth at 100 µM with MCF7 [1] is 31%; with HeLa [2], 12%; with A549 it was 27%; in the test on PC-3, 40%.

Turning to `COc1cc(-c2nc(N)n(CC(=O)Nc3ccc(C)c(C)c3)n2)cc(OC)c1OC`, the inhibition of growth at 100 µM in the test on MCF7 [1] was found to be 32%; in the test with HeLa [2], 20%; in the test with A549, 29%; with PANC-1 [3] it was 32%.

Regarding `COc1cc(-c2nc(N)n(CC(=O)c3cccc(Br)c3)n2)cc(OC)c1OC`, the inhibition of growth at 100 µM in the test with MCF7 [1] was 59%; with HeLa [2] it was 66%; in the test with A549, 35%; in the test on PANC-1 [3] it was 51%. Moreover, the half-inhibitory concentration (IC50) in the test on MCF7 [4] was 68.4 µM; in the test on HeLa [5] it was 58.2 µM; in the test on PANC-1 [6], 79.6 µM; in the test on K562 it was more than 100 µM.

The IC50 is the concentration needed to halve the response being measured. As usually defined, the inhibition is how much of the control response was suppressed.
